ChEMBL document CHEMBL1649409, “One-pot microwave assisted synthesis under green chemistry conditions, antioxidant screening, and cytotoxicity assessments of benzimidazole Schiff bases and pyrimido[1,2-a]benzimidazol-3(4H)-ones” (Eur J Med Chem, 2011)
Activity calls are given as the source filed them. The calls are words filed in the database; no cut-off is given here.

What was measured:
[1] = tested on: Radical scavenging activity; assay: Antioxidant activity assessed as DPPH radical scavenging activity at 0.05 mM after 20 mins; format: functional
In short: (§1)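 DPPH (0.05 mM in absolute ethanol) mixed with an equal volume of compound in DMSO (final 0.05 mM). Shaken vigorously, left 20 or 60 min, absorbance read at 517 nm. Percent activity calculated; three replicates averaged.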

[2] = tested on: Radical scavenging activity; assay: Antioxidant activity assessed as DPPH radical scavenging activity at 0.05 mM after 60 mins; format: functional; in short: as §1
[3] = Antioxidant activity assessed as protection against […]-induced linoleic acid lipid peroxidation 0.01 mM; format: functional
In short: (§2)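 Linoleic acid sodium salt (16 mM solution) in 0.05 M phosphate buffer, pH 7.4, prethermostated at 37 °C. Oxidation started at 37 °C under air with 40 mM AAPH solution, with compound aliquots in DMSO present. Blanks carry the same DMSO level. Conjugated diene hydroperoxide formation followed by absorbance increase at 234 nm. At least triplicate, averaged.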

[4] = Antioxidant activity assessed as protection against […]-induced linoleic acid lipid peroxidation 0.1 mM; format: functional; in short: as §2
[5] = tested on: Glycine max; assay: Inhibition of soybean LOX at 0.01 mM
In short: (§3)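 Soybean lipoxygenase solution (1/9×10^-4 w/v in saline) incubated at RT with sodium linoleate and compound in DMSO. Conversion to 13-hydroperoxylinoleic acid recorded at 234 nm against a standard inhibitor. At least triplicate, averaged.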

[6] = tested on: Glycine max; assay: Inhibition of soybean LOX at 0.1 mM; in short: as §3
[7] = Cytotoxicity against human lung fibroblast assessed as cell viability at 0.02 mM after 24 hrs by MTT assay; format: cell-based; conditions: 20 µM
In short: (§4)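 Human lung fibroblasts, passage 19, grown in DMEM with 10% FBS, penicillin and streptomycin at 37 °C, 5% CO2. Seeded at 3×10^4 cells/mL and allowed to adhere 24 h. Exposed 24 h to compounds in DMSO (≤1% final), 1–50 µg/mL. After washing, MTT (5 mg/mL in PBS) added for 4–6 h at 37 °C. Formazan dissolved in isopropanol, read at 570 nm. At least three measurements.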

[8] = Cytotoxicity against human lung fibroblast assessed as cell viability at 50 ug/ml after 24 hrs by MTT assay; format: cell-based; conditions: human lung fibroblasts, read-out: Activity; in short: as §4
[9] = Cytotoxicity against human lung fibroblast assessed as cell viability at 0.17 mM after 24 hrs by MTT assay; format: cell-based; conditions: human lung fibroblasts, read-out: Activity; in short: as §4
[10] = Cytotoxicity against human lung fibroblast assessed as cell viability at 0.03 to 0.037 mM after 24 hrs by MTT assay; format: cell-based; conditions: human lung fibroblasts, in the assay text read “0.003 to 0.037 mM” for “0.03 to 0.037 mM”, read-out: Activity; in short: as §4
[11] = Cytotoxicity against human lung fibroblast assessed as cell viability at 0.16 mM after 24 hrs by MTT assay; format: cell-based; conditions: human lung fibroblasts, read-out: Activity; in short: as §4
[12] = Cytotoxicity against human lung fibroblast assessed as cell viability at 0.04 mM after 24 hrs by MTT assay; format: cell-based; conditions: 40 µM; in short: as §4

Compound	inhibition [1]	inhibition [2]	inhibition [3]	inhibition [4]	inhibition [5]	inhibition [6]	Activity [7]	viability at 24 h, 50 ug/ml [8]	viability at 24 h, 170 µM [9]	viability at 24 h, up to 37 µM [10]	viability at 24 h, 160 µM [11]	Activity [12]
COc1cccc(/C(C)=N/c2nc3ccccc3[nH]2)c1	inactive	inactive	69%	100%	inactive	42%						
CC1(c2cccc(Br)c2)C(=O)C(c2cccc(Br)c2)=Nc2nc3ccccc3n21 (stereo not drawn)	inactive	3%	51%		inactive	12%						
CC1(c2ccc(Br)cc2)C(=O)C(c2ccc(Br)cc2)=Nc2nc3ccccc3n21 (stereo not drawn)	3%	2%	9%	78%	51%	61%						
CC(Cc1ccc(O)c(O)c1)C(C)Cc1ccc(O)c(O)c1 (stereo not drawn)	81%	83%			40%	84%						
CC1(c2ccc(Cl)cc2)C(=O)C(c2ccc(Cl)cc2)=Nc2nc3ccccc3n21 (stereo not drawn)	2%	2%	33%	97%	inactive	inactive	Non-toxic	37%				
C/C(=N\c1nc2ccccc2[nH]1)c1ccc2ccccc2c1	5%	7%	26%	97%	18%	98%			62.5%			
C/C(=N\c1nc2ccccc2[nH]1)c1cccc(Br)c1	inactive	6%	65%	97%	inactive	inactive						
C/C(=N\c1nc2ccccc2[nH]1)c1ccc(C)cc1	inactive	8%	47%	84%	inactive	inactive						
Cc1ccc(C2=Nc3nc4ccccc4n3C(C)(c3ccc(C)cc3)C2=O)cc1 (stereo not drawn)	inactive	inactive	8%	80%	inactive	40%						
COc1ccc(/C(C)=N/c2nc3ccccc3[nH]2)cc1	4%	3%	12%	68%	22%	65%				56%		
CC1(c2ccccc2)C(=O)C(c2ccccc2)=Nc2nc3ccccc3n21 (stereo not drawn)	2%	1%	11%	100%	49%	100%						
C/C(=N\c1nc2ccccc2[nH]1)c1ccc(Br)cc1	inactive	4%	22%	50%	inactive	18%					73.6%	
COc1cccc(C2=Nc3nc4ccccc4n3C(C)(c3cccc(OC)c3)C2=O)c1 (stereo not drawn)	3%	2%	3%	100%	inactive	inactive		63%				Non-toxic
Cc1c(C)c2c(c(C)c1O)CCC(C)(C(=O)O)O2 (stereo not drawn)				63%								
Cc1cccc(C2=Nc3nc4ccccc4n3C(C)(c3cccc(C)c3)C2=O)c1 (stereo not drawn)	4%	5%	35%	84%	inactive	19%						
Cc1cc(C(C)(C)C)c(O)c(C(C)(C)C)c1	31%	60%										
C/C(=N\c1nc2ccccc2[nH]1)c1cccc(C)c1	inactive	inactive	63%	77%	inactive	8%						
C/C(=N\c1nc2ccccc2[nH]1)c1ccc(Cl)cc1	3%	4%		26%	62%	85%						
C/C(=N\c1nc2ccccc2[nH]1)c1ccccc1	0.3%	5%	18%	67%	inactive	inactive						
